ChEMBL document CHEMBL1139843, “Novel sulfamide analogs of oleoylethanolamide showing in vivo satiety inducing actions and PPARalpha activation” (J Med Chem, 2007)
Calls of active or inactive are those of the source. The calls are words filed in the database; no cut-off is given here.

Columns and labels:
[1] = target: T1, Peroxisome proliferator-activated receptor alpha (Homo sapiens, UniProt Q07869); test: Activation of human PPARalpha by GST pull down assay
T1 sequence (Q07869 whole entry): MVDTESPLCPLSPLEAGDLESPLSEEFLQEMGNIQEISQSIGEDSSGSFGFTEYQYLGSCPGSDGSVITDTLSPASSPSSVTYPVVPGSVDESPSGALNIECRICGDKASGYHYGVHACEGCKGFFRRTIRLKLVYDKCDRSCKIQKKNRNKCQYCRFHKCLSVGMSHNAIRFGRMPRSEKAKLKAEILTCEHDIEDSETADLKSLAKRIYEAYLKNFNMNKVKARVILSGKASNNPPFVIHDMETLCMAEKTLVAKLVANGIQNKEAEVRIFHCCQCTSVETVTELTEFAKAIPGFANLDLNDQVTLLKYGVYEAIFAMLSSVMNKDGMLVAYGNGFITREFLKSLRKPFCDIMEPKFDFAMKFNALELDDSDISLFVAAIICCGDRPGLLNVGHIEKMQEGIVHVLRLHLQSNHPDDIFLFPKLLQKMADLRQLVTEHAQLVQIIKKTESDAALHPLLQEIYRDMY
Summary of the method: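 GST or GST-TIF2 Sepharose beads, pre-blocked with 1 µg/µl BSA, incubated with 20 ng in vitro translated [35S]-labeled PPARalpha with or without compound. Unbound translated protein washed off with immunoprecipitation buffer, then bound receptor detected.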

[2] = target: T2, Peroxisome proliferator-activated receptor alpha (Homo sapiens) (UniProt Q07869); test: Agonist activity at human PPARalpha expressed in MCF7 cells transfected with co-activator TIF2 by luciferase reporter gene assay at 1 uM; type: functional, cell-based
T2 sequence (whole entry): T1 sequence (Q07869 whole entry)
Summary of the method: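 MCF-7 cells grown overnight in phenol red-free DMEM with 5% charcoal-treated FBS. Transfected with DOTAP liposomes carrying human ACO PPRE-luciferase reporter, wild-type hPPARalpha and full-length TIF2. Ligand or DMSO added 4 h after transfection, with medium topped up with charcoal-treated FBS. Cells lysed 16 h later. Luciferase normalized to protein, relative to DMSO-treated cells without overexpression; mean ± SD, n = 3-6.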

Rattus norvegicus [3] = test: Reduction in food intake in Wistar rat at 0.03 to 3 mg/kg, ip
Rattus norvegicus [4] = test: Reduction in food intake in obese Zucker rat at 1 mg/kg, ip after 11 days; type: functional, organism-based; set-up: dose 1 mg/kg
Summary of the method: (§1)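 Genetically obese Zucker (fa/fa) rats, free-feeding, given 1 mg/kg i.p. daily for 11 days at dark-period onset, in Tween 80/saline. Cumulative relative weight gain (g/kg body weight, from day 1) and food intake compared with vehicle; means ± SEM, n = 3-6, ANOVA.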

Rattus norvegicus [5] = test: Reduction in body weight of Wistar rat at 1 mg/kg, ip after 8 days; type: functional, organism-based; set-up: dose 1 mg/kg
Summary of the method: (§2)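 Normal Wistar rats, free-feeding, dosed 1 mg/kg i.p. daily for 8 days at dark-period onset. Compound suspended in Tween 80/saline. Body weight and plasma triglycerides compared with vehicle-treated rats; means ± SEM, n = 3-6, ANOVA.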

Rattus norvegicus [6] = test: Reduction in body weight gain in obese Zucker rat at 1 mg/kg, ip after 11 days; type: functional, organism-based; set-up: dose 1 mg/kg; summary of the method: as §1
Rattus norvegicus [7] = test: Reduction in plasma triglycerides in Wistar rat at 1 mg/kg, ip after 8 days; type: functional, organism-based; set-up: dose 1 mg/kg; summary of the method: as §2

Row | SMILES | EC50 [1] [µM] | Activity [2] | also measured
1 | CCCCCCCCCCCCCCCCCCNS(N)(=O)=O | > 10000 | inactive | Activity (Rattus norvegicus [3]): Active
2 | CCCCCCCC/C=C\CCCCCCCCNS(=O)(=O)NCCC | 11 | – | –
3 | CCCCCCCC/C=C\CCCCCCCC(=O)NCCO [OLEOYLETHANOLAMIDE] | 0.11 | Active | –
4 | CCCCCCCCCCCCCCCCCCNS(=O)(=O)NCCC | 0.1 | Active | Activity (Rattus norvegicus [4]): Active; Activity (Rattus norvegicus [5]): Active; Activity (Rattus norvegicus [6]): Active; Activity (Rattus norvegicus [7]): Active
5 | CCCCCCCCCCCCCCCCNS(=O)(=O)NCCC | 21 | – | –

Second part, led by results:

Row | EC50 [1] [µM] | Activity [2] | SMILES | also measured
6 | > 10000 | – | CCCCCCCCCCCCCCCCNS(N)(=O)=O | –
7 | – | Active | Cc1cccc(Nc2cc(Cl)nc(SCC(=O)O)n2)c1C | –
8 | 0.524 | – | CCCCCCCC/C=C\CCCCCCCCNS(N)(=O)=O | –
